# According to ChEMBL document CHEMBL1151719, “Discovery of a "true" aspirin prodrug” (J Med Chem, 2008):
# Tests used:
# [1] = molecular target: Cholinesterase (Homo sapiens) (UniProt P06276); test: Activity of BuChE in 10% human plasma; type: cell-free; set-up: Vmax(app): unit not given here
# Procedure, shortened: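 Citrated human venous blood was centrifuged, and the pooled plasma or serum was diluted with phosphate buffer pH 7.4. Whole blood was used undiluted. Ester substrate at 5 × 10^-5 M was added from acetonitrile and incubated at 37 °C. Timed aliquots were quenched in ZnSO4 in MeCN/H2O and analysed by HPLC at 230 nm. Apparent KM and Vmax were fitted to the integrated Michaelis-Menten equation. Triplicate.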
# [2] = test system: Platelet; test: Inhibition of arachidonic acid-induced platelet aggregation in whole blood; type: functional, tissue-based
# Procedure, shortened: (§1)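 Citrated human whole blood (500 µL) diluted with 500 µL saline, equilibrated 10 min at 37 °C, then pre-incubated 10 min with stirring with test compound added in DMSO (10 µL). Aggregation triggered by arachidonic acid (0.5 mM); impedance read over 6 min. Inhibition tested over 5-100 µM; fit by nonlinear regression.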
# [3] = Stability in 10% human plasma assessed as half life of hydrolysis at pH 7.4; type: ADME, cell-free
# Procedure, shortened: (§2)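 Pooled plasma or serum from centrifuged citrated human venous blood, diluted with pH 7.4 phosphate buffer (whole blood undiluted), preheated to 37 ± 0.5 °C. Ester added from acetonitrile at 5 × 10^-5 M. Aliquots were quenched in 2% ZnSO4 in MeCN/H2O (1:1), centrifuged, and analysed by gradient C18 HPLC (230 nm) until the parent was consumed. Fit to first-order decay; triplicate.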
# [4] = test system: Plasma; test: Stability in 10% human plasma assessed as aspirin yield at pH 7.4; type: ADME, cell-free; procedure, shortened: as §2
# [5] = test system: Plasma; test: (§3) Stability in 50% human plasma assessed as half life of hydrolysis at pH 7.4; type: ADME, cell-free; conditions: plasma
# Procedure, shortened: (§4)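 Ester at 5 × 10^-5 M, added from acetonitrile, was incubated at 37 °C in pooled citrated human plasma diluted to 50% with phosphate buffer pH 7.4. Aliquots were deproteinised with ZnSO4 in MeCN/H2O and the remaining ester was quantified by HPLC at 230 nm. The rate constant came from an exponential decay fit. Triplicate.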
# [6] = Stability in 30% human plasma assessed as half life of hydrolysis at pH 7.4; type: ADME, cell-free; procedure, shortened: as §2
# [7] = test system: Plasma; test: Stability in 30% human plasma assessed as aspirin yield at pH 7.4; type: ADME, cell-free; procedure, shortened: as §2
# [8] = test system: Platelet; test: Inhibition of arachidonic acid-induced platelet aggregation in whole blood at 100 uM; type: functional; procedure, shortened: as §1
# [9] = Stability in whole blood assessed as half life of hydrolysis at pH 7.4; type: ADME, tissue-based; procedure, shortened: as §2
# [10] = Stability in 10% rat plasma assessed as half life of hydrolysis at pH 7.4; type: ADME, cell-free
# [11] = as §3; type: ADME, cell-free; conditions: 50% human plasma; procedure, shortened: as §4
# [12] = Stability in 30% human plasma assessed as half life of hydrolysis at pH 7.4 in presence of 2 mM arylesterase inhibitor EDTA; type: ADME, cell-free; conditions: pH 7.4, with EDTA (arylesterase inhibitor)
# Procedure, shortened: (§5)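 Pooled citrated human plasma was diluted to 30% with phosphate buffer pH 7.4. Inhibitor was preincubated for 5 min before adding ester (5 × 10^-5 M) at 37 °C. Lines 15-16 used plasma from a donor with dibucaine-resistant BuChE. Timed aliquots were quenched with ZnSO4 in MeCN/H2O, and parent and aspirin were measured by HPLC at 230 nm. kobs came from exponential decay. Three determinations, mean ± SD.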
# [13] = Stability in 30% human plasma assessed as half life of hydrolysis at pH 7.4 in presence of 20 uM BuChE subtype inhibitor dibucaine; type: ADME, cell-free; conditions: pH 7.4, with dibucaine (BuChE subtype inhibitor); procedure, shortened: as §5
# [14] = Stability in 30% human plasma assessed as half life of hydrolysis at pH 7.4 in presence of 100 uM AChE inhibitor BW284c51; type: ADME, cell-free; conditions: pH 7.4, with BW284c51 (AChE inhibitor); procedure, shortened: as §5
# [15] = test system: Plasma; test: Stability in 30% human plasma assessed as aspirin yield at pH 7.4 in presence of 2 mM arylesterase inhibitor EDTA; type: ADME, cell-free
# Procedure, shortened: (§6)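 Diluted human plasma (30%, pH 7.4, 37 °C) pre-incubated 5 min with inhibitor (EDTA 2 mM or BNPP 10 µM) before ester addition at 5 × 10^-5 M from acetonitrile. ZnSO4/MeCN quench, then HPLC of ester and aspirin. First-order fit; three determinations.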
# [16] = test system: Plasma; test: Stability in 50% human plasma assessed as aspirin yield at pH 7.4; type: ADME, cell-free; procedure, shortened: as §2
# [17] = Stability in 30% human plasma assessed as half life of hydrolysis at pH 7.4 in presence of 10 uM carboxylesterase inhibitor BNPP; type: ADME, cell-free; conditions: pH 7.4, with BNPP (carboxylesterase inhibitor); procedure, shortened: as §5
# [18] = Stability in 30% human plasma assessed as half life of hydrolysis at pH 7.4 in presence of 20 uM dubucaine-insensitive BuChE subtype inhibitor dibucaine; type: ADME, cell-free; conditions: pH 7.4, with dibucaine; procedure, shortened: as §5
# [19] = test system: Plasma; test: Stability in 30% plasma from patient with dubucaine-insensitive BuChE assessed as aspirin yield at pH 7.4 in presence of 20 uM BuChE inhibitor dibucaine; type: ADME, cell-free; conditions: human; procedure, shortened: as §5
# [20] = test system: Plasma; test: Stability in 30% human plasma assessed as aspirin yield at pH 7.4 in presence of 20 uM BuChE subtype inhibitor dibucaine; type: ADME, cell-free; procedure, shortened: as §5
# [21] = molecular target: Butyrylcholinesterase (Rattus norvegicus) (UniProt Q9JKC1); test: Activity of BuChE in 10% rat plasma
# Butyrylcholinesterase (Rattus norvegicus), sequence (Q9JKC1 as listed by the source): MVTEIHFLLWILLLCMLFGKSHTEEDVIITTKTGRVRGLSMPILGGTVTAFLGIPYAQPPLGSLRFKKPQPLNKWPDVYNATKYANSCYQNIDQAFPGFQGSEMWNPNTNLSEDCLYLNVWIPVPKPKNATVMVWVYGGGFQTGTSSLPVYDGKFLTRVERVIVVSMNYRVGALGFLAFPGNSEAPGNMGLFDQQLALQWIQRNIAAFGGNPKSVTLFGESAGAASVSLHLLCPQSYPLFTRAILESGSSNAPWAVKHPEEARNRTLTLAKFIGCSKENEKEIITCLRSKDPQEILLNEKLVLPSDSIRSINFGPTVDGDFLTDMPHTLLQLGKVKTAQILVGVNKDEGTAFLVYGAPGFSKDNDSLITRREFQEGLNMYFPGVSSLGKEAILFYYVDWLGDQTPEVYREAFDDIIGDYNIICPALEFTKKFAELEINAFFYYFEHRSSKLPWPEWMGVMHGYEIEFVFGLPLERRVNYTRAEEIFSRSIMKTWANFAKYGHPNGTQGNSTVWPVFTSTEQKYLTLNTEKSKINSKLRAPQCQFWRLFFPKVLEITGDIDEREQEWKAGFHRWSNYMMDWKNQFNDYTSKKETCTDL
# [22] = Stability in 30% human plasma assessed as half life of hydrolysis at pH 7.4 in presence of 0.1 uM AChE inhibitor BW284c51; type: ADME, cell-free; conditions: pH 7.4, with BW284c51 (AChE inhibitor); procedure, shortened: as §5
# [23] = test system: Serum; test: Stability in 50% human serum assessed as aspirin yield at pH 7.4; type: ADME, cell-free; procedure, shortened: as §2
# [24] = Stability in 50% human serum assessed as half life of hydrolysis at pH 7.4; type: ADME, cell-free; procedure, shortened: as §2
# [25] = Stability in whole blood assessed as aspirin yield at pH 7.4; type: ADME, tissue-based; procedure, shortened: as §2
# [26] = test system: Plasma; test: Stability in 30% human plasma assessed as aspirin yield at pH 7.4 in presence of 100 uM AChE inhibitor BW284c51; type: ADME, cell-free; procedure, shortened: as §5
# [27] = Stability in 30% human plasma assessed as half life of hydrolysis at pH 7.4 in presence of 10 uM BuChE inhibitor iso-OMPA; type: ADME, cell-free; conditions: pH 7.4, with iso-OMPA (BuChE inhibitor); procedure, shortened: as §5
# [28] = Stability in 30% human plasma assessed as half life of hydrolysis at pH 7.4 in presence of 20 uM cholinesterase inhibitor eserine; type: ADME, cell-free; conditions: pH 7.4, with eserine (cholinesterase inhibitor); procedure, shortened: as §5
# [29] = test system: Plasma; test: Stability in 30% human plasma assessed as aspirin yield at pH 7.4 in presence of 10 uM carboxylesterase inhibitor BNPP; type: ADME, cell-free; procedure, shortened: as §6
# Cholinesterase (Homo sapiens), sequence (P06276 whole entry): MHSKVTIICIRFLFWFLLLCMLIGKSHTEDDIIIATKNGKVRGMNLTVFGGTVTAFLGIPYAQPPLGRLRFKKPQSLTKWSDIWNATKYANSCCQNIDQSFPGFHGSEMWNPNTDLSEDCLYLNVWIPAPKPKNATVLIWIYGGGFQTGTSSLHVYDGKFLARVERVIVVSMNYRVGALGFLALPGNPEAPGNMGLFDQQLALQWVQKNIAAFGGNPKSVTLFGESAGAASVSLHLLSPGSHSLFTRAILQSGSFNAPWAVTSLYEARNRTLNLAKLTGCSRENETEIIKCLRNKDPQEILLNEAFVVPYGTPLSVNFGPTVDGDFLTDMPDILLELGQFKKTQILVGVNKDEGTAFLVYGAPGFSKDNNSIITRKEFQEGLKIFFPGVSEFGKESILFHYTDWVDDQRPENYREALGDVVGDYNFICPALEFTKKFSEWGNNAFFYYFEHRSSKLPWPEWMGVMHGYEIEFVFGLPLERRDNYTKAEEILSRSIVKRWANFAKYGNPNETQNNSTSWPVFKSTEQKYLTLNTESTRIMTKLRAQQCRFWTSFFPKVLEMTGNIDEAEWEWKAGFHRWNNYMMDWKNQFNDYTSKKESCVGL
smiles,measurement,setting,value
CC(=O)Oc1ccccc1C(=O)O [ASPIRIN],T1/2,[1],2 h
same,IC50,[2],25.5 µM
CC(=O)Oc1ccccc1C(=O)Oc1ccccc1,T1/2,[1],0.0217 h
CC(=O)Oc1ccccc1C(=O)O[C@@H]1CO[C@H]2[C@@H]1OC[C@@H]2OC(=O)c1ccccc1O,half-life,[3],4.21 min
same,Vmax(app),[1],0.23
CC(=O)Oc1ccccc1C(=O)O[C@H]1CO[C@H]2[C@@H]1OC[C@H]2OC(=O)c1ccccc1OC(C)=O,Activity,[4],51%
same,t1/2,[5],0.57 min
same,half-life,[3],3.35 min
same,half-life,[6],1.17 min
same,Vmax(app),[1],0.3
same,IC50,[2],34.1 µM
same,Activity,[7],61%
CC(=O)Oc1ccccc1C(=O)O[C@H]1CO[C@H]2[C@@H]1OC[C@H]2O,Activity,[4],3%
same,half-life,[3],3.25 min
same,Vmax(app),[1],0.22
same,inhibition at 100 µM,[8],< 30%
CC(=O)Oc1ccccc1C(=O)O[C@H]1CO[C@H]2[C@@H]1OC[C@H]2OC(=O)c1ccccc1O,half-life,[9],0.96 min
same,Activity,[4],74%
same,half-life,[10],0.47 min
same,half-life,[11],0.49 min
same,half-life,[12],1.41 min
same,half-life,[3],4.9 min
same,half-life,[13],4.6 min
same,half-life,[14],3.9 min
same,Activity,[15],85%
same,Activity,[16],81%
same,Vmax(app),[1],0.17
same,half-life,[17],0.95 min
same,half-life,[18],2 min
same,Activity,[19],69%
same,Activity,[20],6%
same,Vmax(app),[21],1.75 M/min
same,half-life,[22],1.1 min
same,Activity,[23],73%
same,half-life,[24],0.56 min
same,Activity,[25],72%
same,Activity,[26],30%
same,half-life,[27],7.04 min
same,IC50,[2],17.3 µM
same,half-life,[28],5.8 min
same,Activity,[29],84%
CC(=O)Oc1ccccc1C(=O)O[C@@H]1CO[C@H]2[C@@H]1OC[C@@H]2O,half-life,[3],4.73 min
same,Vmax(app),[1],0.25
